Results from ChEMBL document CHEMBL3779817, “Investigations on the 4-Quinolone-3-carboxylic Acid Motif. 7. Synthesis and Pharmacological Evaluation of 4-Quinolone-3-carboxamides and 4-Hydroxy-2-quinolone-3-carboxamides as High Affinity Cannabinoid Receptor 2 (CB2R) Ligands with Improved Aqueous Solubility” (J Med Chem, 2016).
≈ marks a conversion by molar mass, not a printed value.

How the values were obtained:
[1] = target: T1, Cannabinoid receptor 2 (Homo sapiens, UniProt P34972); assay: Displacement of [3H]-CP-55940 from human recombinant CB2 receptor expressed in HEK293 cells after 90 mins by Competition binding assay; format: cell-based
[2] = species: Homo sapiens; assay: Selectivity index, ratio of Ki for recombinant human CB1 receptor to Ki for recombinant human CB2 receptor
[3] = Cytotoxicity against mouse NIH/3T3 cells assessed as cell viability after 24 hrs by neutral red uptake test; format: cell-based; details: NIH3T3, 24 h
[4] = target: Cannabinoid receptor 1 (Homo sapiens) (UniProt P21554); details: HEK293
[5] = Kinetic solubility in DMSO solution at pH 7.4 after 2 hrs by HPLC-UV analysis; format: physicochemical; details: for solubility kinetic at 2 h: DMSO solution, pH 7.4, read-out: Kinetic_solubility; for log(Kinetic_solubility): pH 7.4, 2 h
[6] = Kinetic solubility in DMSO solution at pH 1.0 after 2 hrs by HPLC-UV analysis; format: physicochemical; details: read-out: Kinetic_solubility
[7] = target: T1, Cannabinoid receptor 2; assay: Inverse agonist activity at recombinant human CB2 receptor expressed in CHO-K1 cells assessed as increase in […]-induced cAMP production by luminescence assay relative to AM630; format: functional, cell-based
Outline: (§1)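 CHO-K1 cells overexpressing human CB2, 30000 per well, left overnight at 37 °C, 5% CO2, then given compound dose–response with NKH477 (3× solution of 25 μM) to stimulate adenylate cyclase. cAMP read by enzyme-fragment-complementation chemiluminescence; response normalised to NKH477 alone as 100%. Mean ± SEM of two independent experiments in triplicate.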

[8] = target: T1, Cannabinoid receptor 2; assay: Inverse agonist activity at recombinant human CB2 receptor expressed in CHO-K1 cells assessed as increase in […]-induced cAMP production by luminescence assay; format: functional, cell-based; outline: as §1

Sequence of Cannabinoid receptor 1 (Homo sapiens) (P21554 whole entry): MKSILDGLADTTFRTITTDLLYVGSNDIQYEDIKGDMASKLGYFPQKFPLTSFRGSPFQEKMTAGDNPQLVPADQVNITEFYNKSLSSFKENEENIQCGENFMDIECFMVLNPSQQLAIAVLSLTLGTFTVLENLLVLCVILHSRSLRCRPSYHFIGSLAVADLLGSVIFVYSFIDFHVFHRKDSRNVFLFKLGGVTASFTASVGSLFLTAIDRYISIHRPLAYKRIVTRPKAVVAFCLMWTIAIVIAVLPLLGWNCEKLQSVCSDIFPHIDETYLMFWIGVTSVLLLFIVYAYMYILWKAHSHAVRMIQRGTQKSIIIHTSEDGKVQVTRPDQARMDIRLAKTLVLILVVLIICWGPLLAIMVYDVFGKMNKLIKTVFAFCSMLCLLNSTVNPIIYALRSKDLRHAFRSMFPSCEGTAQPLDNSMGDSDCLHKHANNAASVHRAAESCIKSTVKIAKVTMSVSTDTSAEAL
T1 sequence (P34972 whole entry): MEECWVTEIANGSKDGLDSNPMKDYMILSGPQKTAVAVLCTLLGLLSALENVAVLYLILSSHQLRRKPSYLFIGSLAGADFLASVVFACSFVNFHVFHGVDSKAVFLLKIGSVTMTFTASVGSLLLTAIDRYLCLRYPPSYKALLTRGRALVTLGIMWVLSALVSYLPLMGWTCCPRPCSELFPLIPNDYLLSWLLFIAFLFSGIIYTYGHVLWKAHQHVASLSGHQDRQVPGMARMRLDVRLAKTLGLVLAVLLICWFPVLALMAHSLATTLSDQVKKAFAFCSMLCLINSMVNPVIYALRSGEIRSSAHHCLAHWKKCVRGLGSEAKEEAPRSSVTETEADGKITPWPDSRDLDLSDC

| Structure (SMILES) | Kieq [1] | Ratio Ki [2] | IC50 [3] | Kieq [4] | IC50 [1] | solubility kinetic at 2 h [5] | log(Kinetic_solubility) [5] | solubility kinetic at 2 h [6] | Efficacy [7] | EC50 [8] |
| --- | --- | --- | --- | --- | --- | --- | --- | --- | --- | --- |
| CCCCCn1c(=O)c(C(=O)NC23CC4CC(CC(C4)C2)C3)c(O)c2cc(C(C)C)c(F)cc21 | 66.4 nM | > 150 | 13 µM | > 10000 nM | – | – | – | – | – | – |
| COCCOCn1cc(C(=O)NC23CC4CC(CC(C4)C2)C3)c(=O)c2cc(C(C)C)ccc21 | 480 nM | > 20 | – | > 10000 nM | – | – | – | – | – | – |
| CCCCCn1c(=O)c(C(=O)NC23CC4CC(CC(C4)C2)C3)c(O)c2cc(C(C)C)ccc21 | 0.53 nM | 2350 | 13 µM | 1240 nM | 0.0037 µM | 1.9 µg/mL (≈ 4.22 µM) | -5.38 | 0.02 µg/mL (≈ 0.0444 µM) | < 50% | 0.0026 µM |
| CCCCCn1cc(C(=O)NC23CC4CC(CC(C4)C2)C3)c(=O)c2cc(-c3ccccc3)ccc21 | 3.8 nM | > 2660 | – | > 10000 nM | – | – | – | – | – | – |
| CCCCCn1c(=O)c(C(=O)NC23CC4CC(CC(C4)C2)C3)cc2cc(C(C)C)ccc21 | – | – | 92 µM | – | – | – | – | – | – | – |
| COc1ccc(CNC(=O)c2c(O)c3cc(-c4cccs4)ccc3n(CCCCO)c2=O)cc1 | 2240 nM | > 4 | – | > 10000 nM | – | – | – | – | – | – |
| CN(C)CCn1cc(C(=O)NC23CC4CC(CC(C4)C2)C3)c(=O)c2ccc(F)cc21 | 60 nM | 8 | 15 µM | 501 nM | – | 5.6 µg/mL (≈ 13.6 µM) | -4.87 | 170 µg/mL (≈ 414 µM) | – | – |
| CCCCCn1cc(C(=O)NC23CC4CC(CC(C4)C2)C3)c(=O)c2ccc(F)cc21 | 0.8 nM | 38 | 74 µM | 30.5 nM | – | 0.014 µg/mL (≈ 0.0341 µM) | -7.47 | 0.05 µg/mL (≈ 0.122 µM) | – | – |
| CC(C)c1cc2c(=O)c(C(=O)NC34CC5CC(CC(C5)C3)C4)cn(CCN(C)C)c2cc1F | 11.4 nM | 63 | – | 717 nM | – | 12.1 µg/mL (≈ 26.7 µM) | -4.57 | 35.5 µg/mL (≈ 78.3 µM) | – | – |
| CCCCCn1cc(C(=O)NC23CC4CC(CC(C4)C2)C3)c(=O)c2ccccc21 | 4.7 nM | 9 | – | 42.1 nM | – | – | – | – | – | – |
| O=C(NCc1ccc(F)cc1)c1c(O)c2cc(-c3ccco3)ccc2n(CCCCO)c1=O | 253 nM | 6 | – | 1580 nM | – | – | – | – | – | – |
| CCCCCn1c(=O)c(C(=O)NC23CC4CC(CC(C4)C2)C3)c(O)c2ccccc21 | – | – | 74 µM | – | 0.002 µM | 1.4 µg/mL (≈ 3.43 µM) | -5.47 | 0.23 µg/mL (≈ 0.563 µM) | < 50% | 0.0024 µM |
| CCCCCn1cc(C(=O)NC23CC4CC(CC(C4)C2)C3)c(=O)c2cc(C(C)C)c(F)cc21 | – | – | 9 µM | – | – | – | – | – | – | – |
| O=C(NC12CC3CC(CC(C3)C1)C2)c1cn(CCN2CCS(=O)(=O)CC2)c2cc(F)ccc2c1=O | 246 nM | 8 | – | 1900 nM | – | – | – | – | – | – |
| CCCCCn1cc(C(=O)NC23CC4CC(CC(C4)C2)C3)c(=O)c2cc(C(C)C)ccc21 | – | – | 14 µM | – | – | 1 µg/mL (≈ 2.3 µM) | -5.64 | 0.21 µg/mL (≈ 0.483 µM) | – | – |
| COCCOCn1cc(C(=O)NC23CC4CC(CC(C4)C2)C3)c(=O)c2ccc(F)cc21 | 56 nM | > 177 | – | > 10000 nM | – | – | – | – | – | – |
| CCCCCn1c2c(c(O)c(C(=O)NC34CC5CC(CC(C5)C3)C4)c1=O)CCCC2 | – | – | 15 µM | – | – | 1.3 µg/mL (≈ 3.15 µM) | -5.5 | 0.1 µg/mL (≈ 0.242 µM) | – | – |
| CCCCCn1c(=O)c(C(=O)NCc2ccc(OC)cc2)c(O)c2cc(-c3cccs3)ccc21 | 19.7 nM | 8 | – | 159 nM | – | – | – | – | – | – |
| CCCCCn1c(=O)c(C(=O)NC23CC4CC(CC(C4)C2)C3)c(O)c2ccc(F)cc21 | 0.93 nM | 1380 | 19 µM | 1280 nM | 0.0035 µM | 1.5 µg/mL (≈ 3.52 µM) | -5.45 | 0.17 µg/mL (≈ 0.399 µM) | < 50% | 0.0179 µM |
| CCCCCn1cc(C(=O)NC23CC4CC(CC(C4)C2)C3)c(=O)c2ccc(Sc3ccccc3)cc21 | 1.6 nM | 3.3 | – | 5.3 nM | – | – | – | – | – | – |
| CC(C)c1ccc2c(c1)c(=O)c(C(=O)NC13CC4CC(CC(C4)C1)C3)cn2CCN(C)C | 146 nM | > 68 | 5 µM | > 10000 nM | – | 4.5 µg/mL (≈ 10.3 µM) | -4.99 | 31.5 µg/mL (≈ 72.3 µM) | – | – |
| O=C(NCC1CCCCC1)c1c(O)c2ccccc2n(CCCCO)c1=O | 41.3 nM | 20 | – | 829 nM | – | – | – | – | – | – |
| Cc1ccc(Cn2nc(C(=O)N[C@@H]3C(C)(C)[C@@H]4CC[C@@]3(C)C4)cc2-c2ccc(Cl)c(C)c2)cc1 | – | – | – | > 2820 nM | – | – | – | – | – | – |
| CC(C)c1ccc2c(c1)c(=O)c(C(=O)NC13CC4CC(CC(C4)C1)C3)cn2CCN1CCS(=O)(=O)CC1 | 1930 nM | > 5 | – | > 10000 nM | – | – | – | – | – | – |
